Measured values reported in ChEMBL document CHEMBL1649117, “GRL-02031, a novel nonpeptidic protease inhibitor (PI) containing a stereochemically defined fused cyclopentanyltetrahydrofuran potent against multi-PI-resistant human immunodeficiency virus type 1 in vitro” (Antimicrob Agents Chemother, 2009).

Key:
[1] = system: Human immunodeficiency virus 1; assay: Ratio of EC50 for HIV1 NL4-3 harboring I84V/I85V mutation in protease encoding region infected in human […] cells to EC50 for HIV1 NL4-3 infected in human MT4 cells; format: functional
[2] = system: Human immunodeficiency virus 1; assay: Antiviral activity against HIV1 NL4-3 harboring Q58E mutation in protease encoding region infected in human […] cells assessed as inhibition of p24 Gag protein production by ELISA; format: functional, organism-based; settings: Human immunodeficiency virus 1, NL4-3
How it was run: (§1)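 Protease PCR fragments (ApaI/SmaI) were cloned into pHIV-1NLSma, and virions were harvested from transfected 293T cells over 48 h. MT-4 target cells (10^5/ml) were infected with 100 TCID50s, with or without drug, at 37°C. Day-7 supernatant p24 Gag was read by chemiluminescent enzyme immunoassay.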

[3] = system: Human immunodeficiency virus 1; assay: Ratio of EC50 for indinavir to compound against HIV1 NL4-3 harboring I84V mutation in protease encoding region infected in human […] cells; format: functional
[4] = system: Human immunodeficiency virus 1; assay: Ratio of EC50 for amprenavir to compound against HIV1 NL4-3 harboring M46I/I47V mutation in protease encoding region infected in human […] cells; format: functional
[5] = system: Human immunodeficiency virus 1; assay: Ratio of EC50 for ritonavir to compound against HIV1 NL4-3 harboring M46I mutation in protease encoding region infected in human […] cells; format: functional
[6] = system: Human immunodeficiency virus 1; assay: Ratio of EC50 for HIV1 NL4-3 harboring L90M mutation in protease encoding region infected in human […] cells to EC50 for HIV1 NL4-3 infected in human MT4 cells; format: functional
[7] = system: Human immunodeficiency virus 1; assay: Ratio of EC50 for amprenavir to compound against HIV1 NL4-3 harboring I50V mutation in protease encoding region infected in human […] cells; format: functional
[8] = system: Human immunodeficiency virus 1; assay: Ratio of EC50 for saquinavir to compound against HIV1 NL4-3 harboring L90M mutation in protease encoding region infected in human […] cells; format: functional
[9] = system: Human immunodeficiency virus 1; assay: Antiviral activity against HIV1 NL4-3 harboring L10F/M46I/I47V/V82I/I85V mutation in protease encoding region infected in human […] cells assessed as inhibition of p24 Gag protein production by ELISA; format: functional, organism-based; settings: Human immunodeficiency virus 1, NL4-3; how it was run: as §1
[10] = system: Human immunodeficiency virus 1; assay: Antiviral activity against HIV1 NL4-3 harboring L10F mutation in protease encoding region infected in human […] cells assessed as inhibition of p24 Gag protein production by ELISA; format: functional, organism-based; settings: Human immunodeficiency virus 1, NL4-3; how it was run: as §1
[11] = system: Human immunodeficiency virus 2; assay: Antiviral activity against HIV2 EHO infected in human MT2 cells after 7 days by MTT assay; format: functional, organism-based; settings: Human immunodeficiency virus 2, EHO, MT2, 168 h
[12] = system: Human immunodeficiency virus 1; assay: Antiviral activity against HIV1 NL4-3 harboring V82I mutation in protease encoding region infected in human […] cells assessed as inhibition of p24 Gag protein production by ELISA; format: functional, organism-based; settings: Human immunodeficiency virus 1, NL4-3; how it was run: as §1
[13] = system: Human immunodeficiency virus 1; assay: Antiviral activity against HIV1 Ba-L infected in human PHA-PBM cells after 7 days by MTT assay; format: functional, organism-based; settings: Human immunodeficiency virus 1, Ba-L, PBMC, 168 h
[14] = system: Human immunodeficiency virus 1; assay: Ratio of EC50 for HIV1 NL4-3 harboring V82I/I85V mutation in protease encoding region infected in human […] cells to EC50 for HIV1 NL4-3 infected in human MT4 cells; format: functional
[15] = system: Human immunodeficiency virus 1; assay: Ratio of EC50 for HIV1 NL4-3 harboring I85V mutation in protease encoding region infected in human […] cells to EC50 for HIV1 NL4-3 infected in human MT4 cells; format: functional
[16] = system: Human immunodeficiency virus 1; assay: Ratio of EC50 for HIV1 NL4-3 harboring Q58E mutation in protease encoding region infected in human […] cells to EC50 for HIV1 NL4-3 infected in human MT4 cells; format: functional
[17] = system: Human immunodeficiency virus 1; assay: Ratio of EC50 for ritonavir to compound against HIV1 NL4-3 harboring L33F mutation in protease encoding region infected in human […] cells; format: functional
[18] = system: Human immunodeficiency virus 1; assay: Antiviral activity against HIV1 NL4-3 harboring I84V/I85V mutation in protease encoding region infected in human […] cells assessed as inhibition of p24 Gag protein production by ELISA; format: functional, organism-based; settings: Human immunodeficiency virus 1, NL4-3; how it was run: as §1
[19] = system: Human immunodeficiency virus 1; assay: Ratio of EC50 for ritonavir to compound against HIV1 NL4-3 harboring V82I mutation in protease encoding region infected in human […] cells; format: functional
[20] = system: Human immunodeficiency virus 1; assay: Antiviral activity against HIV1 subtype A 92UG037 infected in human PHA-PBM cells after 7 days by MTT assay; format: functional, organism-based; settings: Human immunodeficiency virus 1, subtype A 92UG037, PBMC, 168 h
[21] = system: Human immunodeficiency virus 1; assay: Antiviral activity against HIV1 NL4-3 harboring I47V mutation in protease encoding region infected in human […] cells assessed as inhibition of p24 Gag protein production by ELISA; format: functional, organism-based; settings: Human immunodeficiency virus 1, NL4-3; how it was run: as §1

## COc1ccc(S(=O)(=O)N(C[C@@H]2CCC(=O)N2)C[C@@H](O)[C@H](Cc2ccccc2)NC(=O)O[C@@H]2C[C@@H]3CCO[C@@H]3C2)cc1
[1]
  Ratio EC50: 4.2
[2]
  EC50: 33 nM
[3]
  Ratio EC50: 2.2
[4]
  Ratio EC50: 1.3
[5]
  Ratio EC50: 1.2
[6]
  Ratio EC50: 1.4
[7]
  Ratio EC50: 1.2
[8]
  Ratio EC50: 1
[9]
  EC50: > 1000 nM
[10]
  EC50: 37 nM
[11]
  EC50: 600 nM
[12]
  EC50: 35 nM
[13]
  EC50: 15 nM
[14]
  Ratio EC50: 1.5
[15]
  Ratio EC50: 1
[16]
  Ratio EC50: 1.4
[17]
  Ratio EC50: 1
[18]
  EC50: 97 nM
[19]
  Ratio EC50: 1.5
[20]
  EC50: 15 nM
[21]
  EC50: 37 nM
